Assay results reported in ChEMBL document CHEMBL1150822, “Additional bioactive Lyso-PAF congeners from the sponge Spirastrella abata” (J Nat Prod, 2001).
In brackets after ≈: the same amount, converted by molar mass. Activity calls are given as the source filed them. No cut-off for these calls is given here.

What was measured:
[1] = test system: HCT-15; experiment: Cytotoxicity against human HCT15 cells after 48 hrs by SRB assay; format: functional; settings: HCT-15, 48 h, read-out: ED50 (the source's name)
Summary of the method: (§1)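 Rapidly growing cells were harvested and seeded at (1-2) × 10^4 cells/well, then preincubated for 24 h. Compounds dissolved in culture medium were added in triplicate, and cells were incubated for 48 h at 37 °C under 5% CO2. Cells were fixed with cold TCA and stained with 0.4% SRB in 1% acetic acid. Bound dye was solubilized in 10 mM unbuffered Tris base and absorbance read at 520 nm.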

[2] = test system: XF498; experiment: Cytotoxicity against human XF498 cells after 48 hrs by SRB assay; format: functional; settings: XF498, 48 h, read-out: ED50 (the source's name); summary of the method: as §1
[3] = test system: A549; experiment: Cytotoxicity against human A549 cells after 48 hrs by SRB assay; format: functional; settings: A549, 48 h, read-out: ED50 (the source's name); summary of the method: as §1
[4] = test system: SK-MEL-2 (Homo sapiens); experiment: Cytotoxicity against human SK-MEL-2 cells after 48 hrs by SRB assay; settings: SK-MEL-2, 48 h, read-out: ED50 (the source's name)
[5] = test system: SK-OV-3; experiment: Cytotoxicity against human SKOV3 cells after 48 hrs by SRB assay; format: functional; settings: SK-OV-3, 48 h, read-out: ED50 (the source's name); summary of the method: as §1
[6] = test system: Chang; experiment: (§2) Inhibition of cholesterol biosynthesis in human Chang cells; format: functional, cell-based
[7] = as §2; format: functional, cell-based

Structure (SMILES)	EC50 [1] [µg/mL]	EC50 [2] [µg/mL]	EC50 [3] [µg/mL]	EC50 [4] [µg/mL]	EC50 [5] [µg/mL]	Activity [6]	IC50 [7] [µg/mL]
COc1cccc2c1C(=O)c1c(O)c3c(c(O)c1C2=O)C[C@@](O)(C(=O)CO)C[C@@H]3O[C@H]1C[C@H](N)[C@H](O)[C@H](C)O1 [DOXORUBICIN]	0.04 (≈ 0.0736 µM)	0.08 (≈ 0.147 µM)	0.02 (≈ 0.0368 µM)	0.02 (≈ 0.0368 µM)	0.11 (≈ 0.202 µM)	–	–
CCCCCCCCCCCCCCC(COC[C@H](O)COP(=O)([O-])OCC[N+](C)(C)C)OC (some centres undefined)	5 (≈ 9.77 µM)	4.5 (≈ 8.79 µM)	5.8 (≈ 11.3 µM)	5.2 (≈ 10.2 µM)	5.7 (≈ 11.1 µM)	inactive	–
CCCCCCCCCCC/C=C\CC(COC[C@H](O)COP(=O)([O-])OCC[N+](C)(C)C)OC (some centres undefined)	3.7 (≈ 7.26 µM)	4 (≈ 7.85 µM)	6.3 (≈ 12.4 µM)	3.8 (≈ 7.46 µM)	5.9 (≈ 11.6 µM)	–	–
CCCCCCCCCCC/C=C\CCCOC[C@H](O)COP(=O)([O-])OCC[N+](C)(C)C	> 30	> 30	> 30	> 30	> 30	–	118 (≈ 246 µM)
CCCCCCCCCCCC/C=C\CCOC[C@H](O)COP(=O)([O-])OCC[N+](C)(C)C	> 30	> 30	> 30	> 30	> 30	–	102 (≈ 213 µM)
CCCCCCCCCCCCCCCCOC[C@@H](O)COP(=O)([O-])OCC[N+](C)(C)C	5.4 (≈ 11.2 µM)	4.9 (≈ 10.2 µM)	5.5 (≈ 11.4 µM)	5.4 (≈ 11.2 µM)	4.9 (≈ 10.2 µM)	inactive	–
